Values joined by “and” are separate entries in the source; they are usually repeats but may differ in a detail not shown here. Equal values may be shown once. Read-outs that look alike come from different tables or passages of the source.
Key:
[1] = test system: MDA-MB-231 cells; assay: Morphological study by inverted microscope; type: cell-based; conditions: 48 h
In short: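 MDA-MB-231 cells were grown in DMEM with 10% FBS and 1% streptomycin/penicillin at 37 °C, 5% CO2. They were treated with varying concentrations of test compound for 48 h and examined by inverted light microscopy. Phenotypic changes were scored as cell shrinkage, apoptotic body formation and membrane blebbing.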

[2] = molecular target: PI3Kδ (Homo sapiens, UniProt O00329); assay: PI3Kδ inhibition assay; type: biochemical
[3] = molecular target: T1, KSP ATPase (Homo sapiens, UniProt P52732); assay: Microtubule-activated KSP ATPase kinetic assay; type: biochemical
T1 sequence (P52732 1-1056): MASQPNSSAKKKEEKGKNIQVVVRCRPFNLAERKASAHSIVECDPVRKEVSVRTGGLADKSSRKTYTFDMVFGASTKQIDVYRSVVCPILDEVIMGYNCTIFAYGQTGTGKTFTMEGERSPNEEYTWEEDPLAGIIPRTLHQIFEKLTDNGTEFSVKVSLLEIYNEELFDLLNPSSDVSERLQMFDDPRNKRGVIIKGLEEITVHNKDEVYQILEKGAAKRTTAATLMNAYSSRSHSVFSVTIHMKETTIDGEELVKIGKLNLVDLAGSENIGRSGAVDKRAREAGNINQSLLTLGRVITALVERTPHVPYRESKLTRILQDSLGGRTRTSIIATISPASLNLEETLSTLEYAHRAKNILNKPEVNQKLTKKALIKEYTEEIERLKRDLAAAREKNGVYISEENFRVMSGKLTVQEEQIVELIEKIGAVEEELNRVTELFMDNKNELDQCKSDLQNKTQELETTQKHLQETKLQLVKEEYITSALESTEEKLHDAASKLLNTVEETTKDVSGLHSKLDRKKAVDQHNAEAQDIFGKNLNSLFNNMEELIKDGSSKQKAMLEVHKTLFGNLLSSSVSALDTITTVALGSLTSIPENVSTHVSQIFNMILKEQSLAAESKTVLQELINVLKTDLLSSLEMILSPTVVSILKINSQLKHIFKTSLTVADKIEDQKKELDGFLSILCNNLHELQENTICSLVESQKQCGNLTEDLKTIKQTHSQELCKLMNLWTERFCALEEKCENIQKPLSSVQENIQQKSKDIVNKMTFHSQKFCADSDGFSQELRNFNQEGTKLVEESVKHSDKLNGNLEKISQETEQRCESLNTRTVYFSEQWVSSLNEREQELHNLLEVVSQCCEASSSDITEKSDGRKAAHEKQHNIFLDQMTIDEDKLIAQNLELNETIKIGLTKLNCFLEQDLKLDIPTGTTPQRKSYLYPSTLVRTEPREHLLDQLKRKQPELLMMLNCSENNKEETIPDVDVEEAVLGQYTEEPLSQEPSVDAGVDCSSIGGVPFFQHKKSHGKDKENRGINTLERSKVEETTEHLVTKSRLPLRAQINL

[4] = test system: MDA-MB-231 cells; assay: Annexin V-FITC/PI flow cytometry; type: cell-based; conditions: MDA-MB-231, Annexin V-FITC & PI, post-treatment
In short: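 MDA-MB-231 cells were kept in DMEM with 10% FBS and 1% streptomycin/penicillin at 37 °C under 5% CO2. Cells were treated with the test compound for 48 h, with doxorubicin as the standard and untreated cells for comparison. Cells were then harvested, rinsed, suspended in PBS, stained with Annexin V-FITC/PI and held 20 min in the dark before flow cytometry. Early apoptosis was Annexin V+/PI−; late apoptosis was Annexin V+/PI+.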

[5] = MTT assay on oral epithelial normal cells; type: cell-based
In short: (§1)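 Cells kept in DMEM with 10% (v/v) FBS and 1% (v/v) streptomycin/penicillin at 37 °C and 5% CO2. About 10^4 cells/ml were seeded and grown for 24 h. Test compounds in DMSO were added at 6.25, 12.5, 25, 50 and 100 µg/ml for 24 and 48 h. Medium was replaced with 5 mg/mL MTT for 3–4 h. Formazan was dissolved in acidified isopropanol and read at 630 nm. Viability is expressed as % of untreated cells.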

[6] = test system: MDA-MB-231 cells; assay: DNA fragmentation by gel electrophoresis; type: cell-based; conditions: post-treatment
In short: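 MDA-MB-231 cells kept in DMEM with 10% FBS and 1% streptomycin/penicillin at 37 °C, 5% CO2. Genomic DNA was extracted with a commercial kit from cells before and after test compound treatment, and its quality was checked by nanodrop. DNA plus 1X loading dye was run on agarose gel, viewed under a UV transilluminator and imaged on a gel documentation system. Doxorubicin served as reference.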

[7] = test system: MDA-MB-231 breast cancer cells; assay: MTT assay on MDA-MB-231 cells; type: cell-based; conditions: Homo sapiens
In short: as §1

[8] = molecular target: T1, KSP ATPase; assay: Microtubule-activated KSP ATPase end-point assay; type: biochemical; conditions: read-out: KSP ATPase inhibition [%]
[9] = test system: MDA-MB-231 cells; assay: qRT-PCR relative gene expression of P53, BAX and BCL-2; type: cell-based; conditions: MDA-MB-231, 48 h
In short: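 RNA was extracted from cells after 48 h of treatment with test compound, and its purity was checked by nanodrop. P53, BAX and BCL-2 expression was normalised to β-actin as the housekeeping gene. Treated and untreated cells were compared by ANOVA.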

PI3Kδ, sequence (O00329 whole entry): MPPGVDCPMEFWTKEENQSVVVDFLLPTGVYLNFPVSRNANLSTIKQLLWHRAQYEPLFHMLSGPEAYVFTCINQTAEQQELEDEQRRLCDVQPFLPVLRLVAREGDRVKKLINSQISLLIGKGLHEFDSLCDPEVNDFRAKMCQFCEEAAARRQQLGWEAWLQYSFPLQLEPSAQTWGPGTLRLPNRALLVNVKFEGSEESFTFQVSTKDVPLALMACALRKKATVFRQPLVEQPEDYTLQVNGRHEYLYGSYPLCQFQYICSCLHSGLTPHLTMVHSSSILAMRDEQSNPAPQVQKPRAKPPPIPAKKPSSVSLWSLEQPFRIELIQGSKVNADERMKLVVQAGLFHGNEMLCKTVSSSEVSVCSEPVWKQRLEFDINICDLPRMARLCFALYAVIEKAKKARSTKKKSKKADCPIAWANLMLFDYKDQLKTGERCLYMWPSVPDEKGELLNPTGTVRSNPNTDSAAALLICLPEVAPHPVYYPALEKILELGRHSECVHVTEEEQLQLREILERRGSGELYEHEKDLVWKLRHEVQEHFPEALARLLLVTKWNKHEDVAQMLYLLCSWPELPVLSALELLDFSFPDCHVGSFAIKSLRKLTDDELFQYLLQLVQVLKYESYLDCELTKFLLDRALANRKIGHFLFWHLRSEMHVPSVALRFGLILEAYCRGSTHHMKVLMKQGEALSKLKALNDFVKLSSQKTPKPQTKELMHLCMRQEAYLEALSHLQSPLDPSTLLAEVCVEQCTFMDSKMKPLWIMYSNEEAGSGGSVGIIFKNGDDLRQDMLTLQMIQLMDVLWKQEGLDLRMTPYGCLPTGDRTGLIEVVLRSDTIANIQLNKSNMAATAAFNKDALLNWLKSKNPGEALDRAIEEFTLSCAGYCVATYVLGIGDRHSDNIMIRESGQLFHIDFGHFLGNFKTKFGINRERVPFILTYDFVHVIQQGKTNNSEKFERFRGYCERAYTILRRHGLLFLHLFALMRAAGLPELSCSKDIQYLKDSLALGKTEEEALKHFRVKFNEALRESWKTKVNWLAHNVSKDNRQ
PI3Kδ, sequence (P27986 whole entry partner): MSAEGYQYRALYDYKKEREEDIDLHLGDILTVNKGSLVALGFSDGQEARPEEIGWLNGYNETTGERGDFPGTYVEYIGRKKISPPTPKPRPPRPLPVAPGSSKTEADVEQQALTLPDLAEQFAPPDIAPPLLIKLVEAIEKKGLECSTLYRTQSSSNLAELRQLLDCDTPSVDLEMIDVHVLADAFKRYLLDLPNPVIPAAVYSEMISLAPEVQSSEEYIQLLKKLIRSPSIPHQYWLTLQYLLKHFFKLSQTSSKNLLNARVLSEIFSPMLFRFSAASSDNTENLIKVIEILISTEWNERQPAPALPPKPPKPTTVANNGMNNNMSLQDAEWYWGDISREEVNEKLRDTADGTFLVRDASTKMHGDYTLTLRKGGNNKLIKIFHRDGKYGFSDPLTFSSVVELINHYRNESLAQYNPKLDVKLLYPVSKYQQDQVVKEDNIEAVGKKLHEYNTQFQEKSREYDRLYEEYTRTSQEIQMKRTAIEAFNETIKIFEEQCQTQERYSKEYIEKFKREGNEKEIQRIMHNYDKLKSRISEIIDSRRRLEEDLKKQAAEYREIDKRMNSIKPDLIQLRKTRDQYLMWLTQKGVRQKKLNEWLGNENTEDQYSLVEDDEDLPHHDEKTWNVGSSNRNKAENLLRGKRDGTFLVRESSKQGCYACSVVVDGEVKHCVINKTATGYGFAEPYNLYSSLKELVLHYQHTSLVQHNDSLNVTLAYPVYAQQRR

Question: With `CC(C)=CCSc1nc2ccc(Cl)cc2c(=O)n1-c1ccc(F)cc1` [Compound 3b, 6-Chloro-3-(4-fluorophenyl)-2-((3-methylbut-2-en-1-yl)thio)quinazolin-4(3H)-one] as the compound, how does the “Morphological changes of treated cells” value [1] read?
Answer: cell shrinkage, apoptotic bodies formation, and membrane blebbing

Question: What about the IC50 [2] of the same compound?
Answer: 0.0323 ± 0.00218 µM

Question: And the IC50 [3]?
Answer: 0.0858 µM

Question: What about the “Number of cells in the early and late apoptosis versus untreated cells” value [4] of the same compound?
Answer: significant increase

Question: What about the IC50 at 48 h [5] of the same compound?
Answer: 98 µg/mL and 261 µM

Question: And the DNA fragmentation [6]?
Answer: internucleosomal fragmentation was noticed

Question: And the IC50 ([7]; MDA-MB-231, 24 h, read-out: IC50 after 24 h (µM))?
Answer: 47.5 µM

Question: What about the IC50 ([7]; MDA-MB-231, 24 h, read-out: IC50 after 24 h in µg/mL) of the same compound?
Answer: 17.8 ± 0.12 µg/mL

Question: And the IC50 ([7]; MDA-MB-231, 48 h, read-out: IC50 after 48 h (µM))?
Answer: 16.3 µM

Question: What about the IC50 ([7]; MDA-MB-231, 48 h, read-out: IC50 after 48 h in µg/mL) of the same compound?
Answer: 6.1 ± 0.1 µg/mL

Question: What about the inhibition at 2 µM [8] of the same compound?
Answer: 89.6 ± 3.42%

Question: What about the “Relative gene expression of BAX” value [9] of the same compound?
Answer: significant overexpression

Question: And the “Relative gene expression of BCL-2” value [9]?
Answer: downregulation

Question: And the “Relative gene expression of P53” value [9]?
Answer: significant overexpression
